Bioassay records as filed in PubChem.
SUMO1 PPI mod: modulators of human SUMO1-mediated protein-protein interactions; P63165; SUMO1 binding to a labelled peptide, TR-FRET, 1 h; inhibition, % at 20 µM; hit rate 0.33% among 360,000; AID 602429; in the data active means inhibition above about 37%
Target sequence (P63165 whole entry, looked up): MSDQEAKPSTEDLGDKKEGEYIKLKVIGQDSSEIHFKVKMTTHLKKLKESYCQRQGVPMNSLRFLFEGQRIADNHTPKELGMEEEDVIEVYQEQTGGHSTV
DNMT1 inh: inhibitors of human DNMT1; DNMT1 molecular beacon, Hinp1I cleavage, fluorescence; hit rate 0.83% among 360,000; inhibition (reported as % activation of signal), % at 10 µM; P26358; in the data active means inhibition above about 50%
Scp1 inh: inhibitors of human Scp-1 phosphatase. Q9GZU7. Recombinant Scp1, phosphopeptide, malachite green phosphate absorbance. inhibition, % at 20 µM. hit rate 0.88% among 340,000. AID 493091;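 active means inhibition above about 50% at 20 µM, limit read from the data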;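 further: plate controls were DMSO wells with enzyme for no effect and wells lacking enzyme for full effect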
Target sequence (Q9GZU7 76-261 limits assumed): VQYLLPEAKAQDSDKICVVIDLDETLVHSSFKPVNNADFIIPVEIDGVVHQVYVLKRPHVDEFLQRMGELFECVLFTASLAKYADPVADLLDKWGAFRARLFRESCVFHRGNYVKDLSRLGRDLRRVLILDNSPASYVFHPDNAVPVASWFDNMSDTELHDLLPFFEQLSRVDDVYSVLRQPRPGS
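Test system: SCP-1 phosphatase catalytic domain, residues 76-261; measured by: colorimetric phosphate reagent with accelerator and stabiliser, absorbance at 630 nm; timing: enzyme reaction 45 min at room temperature, colour 5 min, stabilisation 30 min; also added: Phosphorylated 17-residue peptide substrate; compound dosing: one concentration, 20 µM, with 1.0% DMSO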
STEP block: inhibitors of human striatal-enriched phosphatase STEP. recombinant STEP, OMFP fluorogenic substrate, fluorescence. inhibition, % at 20 µM. hit rate 0.25% among 360,000. AID 588621;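 active means inhibition at 20 µM, scaled per plate between control wells, above about 37%, limit read from the data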;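 further: 0% = DMSO with enzyme and substrate and 100% = substrate only without enzyme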
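medium = Bis-Tris buffer pH 6.0, 2.5 mM DTT, 0.005% Tween 20 | test system = STEP (striatal-enriched tyrosine phosphatase) enzyme, cell-free | measure = normalized % inhibition | compound dosing = 20 µM, 1% DMSO | also added = 25 µM OMFP | schedule = reaction 20 min, ambient temperature | measured by = fluorescence read at 480 nm ex / 540 nm em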
LMPTP inh: LMPTP (human) inhibition. P24666. recombinant LMPTP-A, OMFP fluorogenic substrate, fluorescence intensity. inhibition, % at 20 µM. hit rate 0.22% among 360,000;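 active means compounds that cut the enzyme signal by at least half of the control window in the single-dose screen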;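 further: plate controls were DMSO wells with enzyme plus substrate for no effect and substrate without enzyme for full effect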
Target sequence (P24666 whole entry, looked up): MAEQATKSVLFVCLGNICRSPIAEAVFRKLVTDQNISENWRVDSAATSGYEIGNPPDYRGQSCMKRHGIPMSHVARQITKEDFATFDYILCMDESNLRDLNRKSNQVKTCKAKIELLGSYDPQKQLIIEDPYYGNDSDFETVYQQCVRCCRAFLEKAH
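Assay system: LMPTP-A, protein tyrosine phosphatase of low molecular weight / Medium: pH 6.0 Bis-Tris buffer with DTT and Triton X-100 / Schedule: 50 min enzyme reaction at room temperature, protected from light / Measured by: endpoint fluorescence intensity from OMFP dephosphorylation / Read-out basis: % inhibition relative to no-enzyme and uninhibited control wells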
Scp1 confirm: Scp-1 (human) inhibition, single-dose confirmed; shares compounds with Scp1 inh; recombinant SCP-1 catalytic domain, phosphate release, malachite green absorbance; inhibition, % at 20 µM; hit rate 61% among 2,500;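 further: plate controls were DMSO with enzyme for no effect and buffer wells lacking enzyme for full effect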
Scp-1 MG ctr: interferes with malachite green readout, flagging false Scp-1 hits. shares compounds with Scp1 inh. Colorimetric interference counterscreen, malachite green absorbance 630 nm. apparent inhibition (interference), % at 20 µM. 2,500 tested, under 10 active. AID 540313;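 further: compounds added after enzyme reaction finished so only phosphate colour detection is probed; plate controls were DMSO wells with completed Scp-1 reaction for no effect and substrate wells lacking enzyme for full effect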
Scp1 DSF: Scp-1 (human) binding by thermal shift. shares compounds with Scp1 inh. Recombinant SCP1, Sypro Orange thermal shift Tm. thermal shift relative to vanadate control, % at 40 µM. hit rate 25% among 1,500. AID 540329;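 active means substances whose mean melting-temperature shift, as a percentage of the reference inhibitor's shift, reaches about 5.3%, limit read from the data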;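 further: 0% = Tm of DMSO wells and 100% = Tm with sodium orthovanadate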
DNMT1 confirm: DNMT1 inhibition confirmation, single concentration; shares compounds with DNMT1 inh; DNMT1 molecular beacon HinP1I cleavage, fluorescence; inhibition, % at 10 µM; hit rate 8% among 2,300;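 active means average inhibition of at least 30% in the single-concentration confirmation test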
Beacon interf: beacon fluorescence artifact counter-screen; DNMT1 molecular beacon spectral interference counterscreen, fluorescence 485/520; AID 602387; shares compounds with DNMT1 inh; hit rate 1% among 2,300; activation (fluorescence interference), % at 10 µM;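 active means activation of at least 30% at 10 µM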;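 further: DNMT1 catalytic domain with a HinP1I cleavage step and a FAM/dabcyl DNA beacon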
Active calls of the source: *; · = no result given. Compounds with a hit are over-represented: about 1.7% of the library has one in this group of screens.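 How the source made its calls, unless noted: active means inhibition of at least 30% at 20 µM; inactive means the rest.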

SMILES	SUMO1 PPI mod	DNMT1 inh	Scp1 inh	STEP block	LMPTP inh	Scp1 confirm	Scp-1 MG ctr	Scp1 DSF	others
O=C(OCc1ccc(O)cc1)c1c(-c2ccsc2)oc2ccc(N3CCOCC3)cc12	-11	-10	-3	-2	1	·	·	·
O=C(O)c1ccc(N2C(=O)c3cccc4c(C(=O)O)ccc(c34)C2=O)cc1	4	91*	72*	26	15	45*	-21	12*	DNMT1 confirm=15;Beacon interf=-3
CC(=O)c1ccc(N2CCN(C(=O)c3cc(S(=O)(=O)N4CCOCC4)ccc3C)CC2)cc1	-3	6	-5	1	1	·	·	·
COc1ccccc1/C=N/Nc1cc(C)nc2ccc(C)cc12	7	3	3	0	1	·	·	·
Cc1ccc(NC(=O)CNC(=O)C23CC4CC(CC(C4)C2)C3)nc1	-11	2	·	-2	-1	·	·	·
Cc1ccc(C)c(NC(=O)CN(C)C(=O)c2cc(-c3cccs3)nn2-c2ccccc2)c1	1	-4	56*	1	3	-9	-8	·
O=C(O)C1CC(c2ccc(F)cc2)=NO1 (configuration not stated)	5	86*	52*	0	-2	34*	-17	-5	DNMT1 confirm=13;Beacon interf=4
CCN1CCN(c2ccc(NC(=O)c3ccccc3F)cc2Cl)CC1	3	0	-3	-1	-1	·	·	·
CC1CC(CC(=O)Nc2nc(-c3ccccc3)cs2)C(=O)O1 (configuration not stated)	2	8	-4	3	-2	-10	-5	·
O=C(/C=C/c1ccc([N+](=O)[O-])cc1)/C=C/c1ccco1	12	91*	·	6	20	·	·	·	DNMT1 confirm=5;Beacon interf=3
CCCCCCCCN1C(=O)[C@H](CC(=O)NCC23CC4CC(CC(C4)C2)C3)C[C@@]2(C(=O)OCC)CCCC=C12	3	·	·	·	6	·	·	·
O=C(O)c1ccccc1C(=O)Nc1n[nH]c(=S)s1	4	2	99*	1	-1	42*	-3	-4
O=C(C[C@@H]1C[C@H]2c3cc(NC(=O)c4cccnc4)ccc3O[C@H]2[C@H](CO)O1)NCc1ccc(Oc2ccccc2)cc1	-4	-13	·	-2	-1	·	·	·
Cn1nc(C(C)(C)C)cc1N1C(=O)CCC1(C)C(=O)Nc1ccc2ccccc2c1 (configuration not stated)	-4	-3	·	1	0	·	·	·
COc1ccc(CCNS(=O)(=O)c2ccc([N+](=O)[O-])cc2)cc1OC	-20	-5	-5	-1	-1	·	·	·
O=C(O)C(C(=O)/C=C/c1ccco1)=C1SCCS1	25	96*	55*	10	10	63*	-2	3	DNMT1 confirm=4;Beacon interf=0
Cc1cccc(C(=O)Nc2ccc(C(=O)N/N=C/c3ccco3)cc2)c1	0	72*	77*	21	20	56*	-13	-8	DNMT1 confirm=5;Beacon interf=2
C[C@H](CO)N1C[C@H](C)[C@@H](CN(C)S(=O)(=O)c2cccs2)Oc2ccc(NC(=O)c3ccncc3)cc2C1=O	3	-10	0	-1	-1	·	·	·
Cc1ccc(C(OCC(O)CNCc2ccc(F)cc2)c2ccccc2)cc1 (configuration not stated)	10	1	11	-2	1	·	·	·
Clc1ccc2nc(C3CCCCC3)c(Cc3ccsc3)n2c1	7	7	·	-4	1	·	·	·
COc1ccc2[nH]c(=O)cc(C(=O)O)c2c1	6	58*	69*	2	0	73*	-10	-4	DNMT1 confirm=8;Beacon interf=6
COc1ccc(C(CC(=O)N2CCCCC2)c2c(OC)cc(OC)c3c(-c4ccccc4)cc(=O)oc23)cc1 (configuration not stated)	4	102*	79*	3	15	65*	-12	-13	DNMT1 confirm=3;Beacon interf=-2
Cc1ccc(S(=O)(=O)/N=C2/NC(=O)/C(=C/c3ccc(Br)o3)S2)cc1	27	85*	56*	8	3	54*	-28	14*	DNMT1 confirm=8;Beacon interf=-1
Cc1ccc(S(=O)(=O)NC(=O)c2cccc(Br)c2)cc1	0	3	-7	1	0	·	·	·
COc1cc(C(=O)Nc2ccc3c(c2)Cc2ccccc2-3)cc(OC)c1OC	4	-5	-1	-1	0	·	·	·
SMILES	SUMO1 PPI mod	DNMT1 inh	Scp1 inh	STEP block	LMPTP inh	Scp1 confirm	Scp-1 MG ctr	Scp1 DSF	others
Cc1cc(C)n(-c2ccc(C(=O)O)cc2)n1	-5	-2	4	0	-2	·	·	·
CCC(C)(O)c1cnc(CC(C)C)c(=O)n1O (configuration not stated)	3	0	·	-2	-1	·	·	·
O=[N+]([O-])c1ccc(/C=N/Nc2nc(-c3ccccc3)c3cc(Br)ccc3n2)o1	-13	51*	101*	16	60*	76*	-5	5	DNMT1 confirm=6;Beacon interf=1
O=C(/C=C/c1ccco1)N(c1ccccn1)c1ccccn1	19	97*	65*	26	15	69*	-6	6.3*	DNMT1 confirm=6;Beacon interf=-3
CC(=O)Nc1ccc2c(COC(=O)CC3Sc4ccccc4NC3=O)cc(=O)oc2c1 (configuration not stated)	2	60*	57*	12	14	70*	-10	4	DNMT1 confirm=10;Beacon interf=3
O=C(NCc1ccc(F)cc1)c1c2c(nc3ccccc13)CCC2	8	57*	52*	5	6	60*	-11	12*	DNMT1 confirm=14;Beacon interf=4
Cc1csc(=O)n1CC(=O)OCC(=O)Nc1cc([N+](=O)[O-])ccc1Cl	-32	2	1	-2	0	·	·	·
Cc1ccc2nc(/C(C#N)=C\c3ccc(Oc4ccc(C(F)(F)F)cc4[N+](=O)[O-])cc3)[nH]c2c1	-5	81*	97*	12	13	87*	2	5.6*	DNMT1 confirm=1;Beacon interf=-2
Cc1ccc(S(=O)(=O)Cc2ccc(C(=O)OCc3ccccc3)cc2)cc1	-2	4	-14	-4	3	·	·	·
CCn1c(SCC(=O)OC)nc2sc3c(c2c1=O)CCC3	4	70*	57*	7	6	64*	-11	-1	DNMT1 confirm=5;Beacon interf=4
CC(C)c1cccc(C2=CC(=O)C[C@H](c3ccc4c(c3)OCO4)C2)c1	-3	2	-5	2	4	·	·	·
